Measurements taken from ChEMBL document CHEMBL3232838, “Synthesis, crystal structure and biological evaluation of some novel 1,2,4-triazolo[3,4-b]-1,3,4-thiadiazoles and 1,2,4-triazolo[3,4-b]-1,3,4-thiadiazines” (Eur J Med Chem, 2014).

What was measured:
[1] = Anticancer activity against Syrian golden hamster BHK21 cells at 100 uM after 48 hrs by SRB assay; assay type: functional; settings: Mesocricetus auratus, BHK-21, 48 h; read-out: GI
Method in brief: (§1)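 RPMI-1640 culture with 10% heat-inactivated FBS, 2 mM glutamine, 1 mM pyruvate and penicillin/streptomycin at 37 °C, 5% CO2. Cells per 96-well well: H157 10⁴, BHK-21 5×10⁴. After 24 h, monolayers were exposed to 100, 10, 1 or 0.1 µM compound for 48 h, with vincristine as standard. Cells were fixed in cold 50% TCA (4 °C, 1 h) and stained with 0.4% SRB in 1% acetic acid (30 min). Dye was dissolved in 10 mM Tris and read at A490 minus A630. Read-out was percent inhibition.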

NCI-H157 [2] = assay: Anticancer activity against human NCI-H157 cells at 0.1 uM after 48 hrs by SRB assay; assay type: functional; settings: NCI-H157, 48 h, read-out: GI; method in brief: as §1
[3] = molecular target: Intestinal-type alkaline phosphatase (Bos taurus) (UniProt P19111); assay: (§2) Inhibition of calf intestinal alkaline phosphatase using p-nitrophenyl phosphate as substrate preincubated for 10 mins before substrate addition after 30 mins; parameters: concentration or dose not given beside the values
NCI-H157 [4] = assay: Anticancer activity against human NCI-H157 cells at 10 uM after 48 hrs by SRB assay; assay type: functional; settings: NCI-H157, 48 h, read-out: GI; method in brief: as §1
[5] = Anticancer activity against Syrian golden hamster BHK21 cells at 10 uM after 48 hrs by SRB assay; assay type: functional; settings: Mesocricetus auratus, BHK-21, 48 h; read-out: GI; method in brief: as §1
[6] = Anticancer activity against Syrian golden hamster BHK21 cells at 1 uM after 48 hrs by SRB assay; assay type: functional; settings: Mesocricetus auratus, BHK-21, 48 h; read-out: GI; method in brief: as §1
[7] = molecular target: Acetylcholinesterase (Electrophorus electricus) (UniProt O42275); assay: (§3) Inhibition of electric eel acetylcholinesterase using acetylthiocholine iodide as substrate preincubated for 10 mins before substrate addition after 15 mins by Ellman's method
Leishmania major [8] = assay: Antileishmanial activity against promastigote form of Leishmania major at 100 uM after 72 hrs by MTT assay; assay type: functional
Method in brief: (§4)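 Log-phase promastigotes grown at 25 °C in phenol-red-free D-MEM/F-12 with 10% heat-inactivated FBS, washed in PBS, seeded at 2.5×10⁶/mL (100 µL/well). Compounds in triplicate wells, 72 h at 25 °C; amphotericin B standard. MTT (5 mg/mL stock) 3 h, stopped with 50% isopropanol/10% SDS, OD570 minus 690. Percent inhibition vs control; mean ± SEM of three independent experiments.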

Leishmania major [9] = assay: Antileishmanial activity against promastigote form of Leishmania major at 0.1 uM after 72 hrs by MTT assay; assay type: functional; method in brief: as §4
NCI-H157 [10] = assay: Anticancer activity against human NCI-H157 cells at 1 uM after 48 hrs by SRB assay; assay type: functional; settings: NCI-H157, 48 h, read-out: GI; method in brief: as §1
Leishmania major [11] = assay: Antileishmanial activity against promastigote form of Leishmania major at 1 uM after 72 hrs by MTT assay; assay type: functional; method in brief: as §4
NCI-H157 [12] = assay: Anticancer activity against human NCI-H157 cells at 100 uM after 48 hrs by SRB assay; assay type: functional; settings: NCI-H157, 48 h, read-out: GI; method in brief: as §1
Cholinesterase = Cholinesterase (Homo sapiens, UniProt P06276); assay: Inhibition of human BChE using butyrylthiocholine iodide as substrate preincubated for 10 mins before substrate addition after 15 mins by Ellman's method; parameters: concentration or dose not given beside the values
Method in brief: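 Ellman assay in 50 mM Tris-HCl, 0.1 M NaCl, 0.02 M MgCl2, pH 8.0, with DMSO at 1% final. hBChE (3.4 U/mg) is preincubated with compound for 10 min at 25 °C. Blanks lack enzyme or substrate. IC50 from linear regression.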

Leishmania major [13] = assay: Antileishmanial activity against promastigote form of Leishmania major at 10 uM after 72 hrs by MTT assay; assay type: functional; method in brief: as §4
[14] = Anticancer activity against Syrian golden hamster BHK21 cells at 0.1 uM after 48 hrs by SRB assay; assay type: functional; settings: Mesocricetus auratus, BHK-21, 48 h; read-out: GI; method in brief: as §1
[15] = molecular target: Intestinal-type alkaline phosphatase (Bos taurus, UniProt P19111); assay: as §2
Acetylcholinesterase = Acetylcholinesterase (Electrophorus electricus, UniProt O42275); assay: as §3
Acetylcholinesterase, sequence (O42275 whole entry): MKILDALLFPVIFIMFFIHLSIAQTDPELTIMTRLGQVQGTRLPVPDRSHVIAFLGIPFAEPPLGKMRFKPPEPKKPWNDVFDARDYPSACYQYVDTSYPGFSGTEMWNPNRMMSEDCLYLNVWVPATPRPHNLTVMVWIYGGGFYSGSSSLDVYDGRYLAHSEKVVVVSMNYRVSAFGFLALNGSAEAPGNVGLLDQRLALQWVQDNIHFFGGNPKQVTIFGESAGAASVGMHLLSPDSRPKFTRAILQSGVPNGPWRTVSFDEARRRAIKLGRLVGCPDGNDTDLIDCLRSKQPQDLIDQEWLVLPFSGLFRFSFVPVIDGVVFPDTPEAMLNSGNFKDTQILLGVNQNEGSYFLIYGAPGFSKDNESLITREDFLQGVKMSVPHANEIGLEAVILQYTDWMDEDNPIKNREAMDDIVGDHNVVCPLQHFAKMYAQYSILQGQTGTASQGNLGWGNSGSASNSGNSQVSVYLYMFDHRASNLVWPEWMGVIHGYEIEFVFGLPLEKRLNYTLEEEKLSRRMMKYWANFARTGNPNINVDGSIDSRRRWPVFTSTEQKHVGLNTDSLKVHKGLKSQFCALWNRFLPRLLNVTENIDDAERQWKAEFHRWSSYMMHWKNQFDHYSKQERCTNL

Acetylcholinesterase (Electrophorus electricus), sequence (O42275 24-633 limits assumed): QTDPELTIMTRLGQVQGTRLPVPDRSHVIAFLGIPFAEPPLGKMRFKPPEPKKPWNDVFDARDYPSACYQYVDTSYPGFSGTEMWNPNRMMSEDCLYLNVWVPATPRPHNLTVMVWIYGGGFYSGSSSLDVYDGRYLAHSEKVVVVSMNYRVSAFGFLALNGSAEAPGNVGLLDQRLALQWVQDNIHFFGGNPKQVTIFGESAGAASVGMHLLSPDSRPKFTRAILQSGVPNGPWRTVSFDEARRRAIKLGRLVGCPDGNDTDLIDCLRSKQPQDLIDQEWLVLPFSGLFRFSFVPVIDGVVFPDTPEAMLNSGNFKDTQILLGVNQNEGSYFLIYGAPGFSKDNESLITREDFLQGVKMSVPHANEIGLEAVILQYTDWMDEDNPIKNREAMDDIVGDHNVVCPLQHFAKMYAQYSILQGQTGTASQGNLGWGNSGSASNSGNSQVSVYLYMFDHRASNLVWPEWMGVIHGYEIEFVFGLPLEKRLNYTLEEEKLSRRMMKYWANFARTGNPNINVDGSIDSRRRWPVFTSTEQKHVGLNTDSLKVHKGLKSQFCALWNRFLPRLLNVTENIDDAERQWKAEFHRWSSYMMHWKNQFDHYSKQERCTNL
Intestinal-type alkaline phosphatase (Bos taurus), sequence (P19111 20-506 limits assumed): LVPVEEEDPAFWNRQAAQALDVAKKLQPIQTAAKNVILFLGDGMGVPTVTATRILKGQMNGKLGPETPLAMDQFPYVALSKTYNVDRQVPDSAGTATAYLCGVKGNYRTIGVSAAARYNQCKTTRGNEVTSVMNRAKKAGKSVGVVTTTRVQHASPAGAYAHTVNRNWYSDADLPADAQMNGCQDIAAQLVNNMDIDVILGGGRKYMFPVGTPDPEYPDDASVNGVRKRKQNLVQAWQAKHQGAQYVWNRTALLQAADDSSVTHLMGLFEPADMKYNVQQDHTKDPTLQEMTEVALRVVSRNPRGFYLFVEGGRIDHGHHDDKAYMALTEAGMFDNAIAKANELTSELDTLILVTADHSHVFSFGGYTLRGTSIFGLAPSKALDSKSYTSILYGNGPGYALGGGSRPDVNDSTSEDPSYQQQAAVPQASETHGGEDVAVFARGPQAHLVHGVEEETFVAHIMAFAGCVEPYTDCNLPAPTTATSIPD
Cholinesterase, sequence (P06276 whole entry): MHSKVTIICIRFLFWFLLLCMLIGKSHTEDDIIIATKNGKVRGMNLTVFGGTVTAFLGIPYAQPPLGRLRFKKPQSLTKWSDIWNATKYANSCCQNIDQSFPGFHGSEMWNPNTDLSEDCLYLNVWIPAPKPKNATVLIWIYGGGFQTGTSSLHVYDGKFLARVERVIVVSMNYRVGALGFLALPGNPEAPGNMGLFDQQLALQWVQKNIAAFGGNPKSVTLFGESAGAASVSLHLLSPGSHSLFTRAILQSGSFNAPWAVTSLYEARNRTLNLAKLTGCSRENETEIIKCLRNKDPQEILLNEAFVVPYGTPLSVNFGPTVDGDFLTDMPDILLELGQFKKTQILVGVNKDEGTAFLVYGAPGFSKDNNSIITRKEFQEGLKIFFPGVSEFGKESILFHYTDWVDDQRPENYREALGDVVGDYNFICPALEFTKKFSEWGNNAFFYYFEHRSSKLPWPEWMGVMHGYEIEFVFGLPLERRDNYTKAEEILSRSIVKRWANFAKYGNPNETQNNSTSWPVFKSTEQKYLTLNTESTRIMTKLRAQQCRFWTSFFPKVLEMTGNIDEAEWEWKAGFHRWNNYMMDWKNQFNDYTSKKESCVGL
Intestinal-type alkaline phosphatase, sequence (P19111 whole entry): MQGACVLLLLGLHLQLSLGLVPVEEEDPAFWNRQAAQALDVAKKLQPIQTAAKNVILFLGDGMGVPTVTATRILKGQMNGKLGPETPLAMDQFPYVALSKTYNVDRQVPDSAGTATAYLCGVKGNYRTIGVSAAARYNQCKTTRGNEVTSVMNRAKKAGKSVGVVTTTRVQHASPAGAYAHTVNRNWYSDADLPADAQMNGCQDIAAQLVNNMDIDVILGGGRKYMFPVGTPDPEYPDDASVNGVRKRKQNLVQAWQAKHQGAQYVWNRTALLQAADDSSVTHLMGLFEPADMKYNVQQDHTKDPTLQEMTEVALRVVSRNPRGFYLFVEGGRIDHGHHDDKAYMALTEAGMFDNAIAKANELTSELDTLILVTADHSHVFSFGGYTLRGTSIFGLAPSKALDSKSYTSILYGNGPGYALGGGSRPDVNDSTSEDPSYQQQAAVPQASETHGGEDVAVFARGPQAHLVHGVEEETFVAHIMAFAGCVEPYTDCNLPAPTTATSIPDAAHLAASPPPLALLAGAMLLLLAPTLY

| Structure (SMILES) | inhibition of growth at 100 µM [1] | inhibition of growth at 0.1 µM (NCI-H157 [2]) | inhibition [3] | inhibition of growth at 10 µM (NCI-H157 [4]) | inhibition of growth at 10 µM [5] | inhibition of growth at 1 µM [6] | inhibition [7] | inhibition at 100 µM (Leishmania major [8]) | inhibition at 0.1 µM (Leishmania major [9]) | inhibition of growth at 1 µM (NCI-H157 [10]) | inhibition at 1 µM (Leishmania major [11]) | inhibition of growth at 100 µM (NCI-H157 [12]) | inhibition (Cholinesterase) | inhibition at 10 µM (Leishmania major [13]) | inhibition of growth at 0.1 µM [14] | IC50 [15] | IC50 (Acetylcholinesterase) | IC50 (Cholinesterase) |
| --- | --- | --- | --- | --- | --- | --- | --- | --- | --- | --- | --- | --- | --- | --- | --- | --- | --- | --- |
| Fc1cc(Cl)c(-c2nn3c(-c4ccncc4)nnc3s2)cc1F | 58.9% | 36.4% | 31.6% | 45.2% | 53.9% | 49.7% | 47.2% | 40.3% | 31.3% | 41.4% | 35.4% | 49.2% | 18.2% | 37.9% | 46.7% |  |  |  |
| Oc1ccc(OCc2nn3c(-c4ccncc4)nnc3s2)cc1 | 60.5% | 52.6% |  | 60.9% | 56.2% | 53.7% |  | 48% | 37.2% | 56.3% | 41.9% | 63.7% |  | 45.3% | 51.6% | 5.61 µM | 15.6 µM | 39.1 µM |
| Clc1ccc(C2=Nn3c(nnc3-c3ccncc3)SC2)cc1Cl | 63.5% | 59.4% |  | 67.4% | 59.4% | 56.5% | 46% | 59.8% | 49.3% | 63.5% | 52.3% | 72.1% |  | 56.4% | 52.8% | 1.32 µM |  | 12.2 µM |
| c1cc(-c2nnc3sc(-c4ccoc4)nn23)ccn1 | 31.2% | 54.8% |  | 61.6% | 28.7% | 23.3% | 34.6% | 54.6% | 45.2% | 57.7% | 48.5% | 64.3% |  | 51.5% | 20.3% | 7.71 µM |  | 36.2 µM |
| Cc1ccccc1OCc1nn2c(-c3ccncc3)nnc2s1 | 62.1% | 50.5% |  | 56.8% | 56.5% | 54.9% |  | 71.4% | 62.1% | 53.2% | 65.5% | 59.2% |  | 68.9% | 51.2% | 3.08 µM | 41.5 µM | 51.3 µM |
| CCOc1ccc(Cc2nn3c(-c4ccncc4)nnc3s2)cc1 | 48.6% | 60.2% |  | 67.4% | 45.4% | 40.9% |  | 66.8% | 56.4% | 63.8% | 60.8% | 70.5% |  | 63% | 38.2% | 6.17 µM | 3.48 µM | 32.1 µM |
| COc1cccc(C2=Nn3c(nnc3-c3ccncc3)SC2)c1 | 73.3% | 43.1% | 38.5% | 51.1% | 69.9% | 66.7% |  | 38.6% | 29.3% | 47.5% | 32.3% | 54.4% | 28.9% | 35.2% | 52.4% |  | 23.8 µM |  |
| c1coc(-c2nn3c(-c4ccncc4)nnc3s2)c1 | 50.9% | 56% |  | 63.8% | 48.2% | 44.9% |  | 81.2% | 71.5% | 60.9% | 75.8% | 67.9% |  | 77.2% | 41% | 3.24 µM | 12.4 µM | 61.6 µM |
| Cc1occc1-c1nn2c(-c3ccncc3)nnc2s1 | 64.7% | 47.1% | 29.9% | 55.1% | 61.6% | 57% |  | 34.9% | 25.1% | 51.9% | 27.3% | 58.4% | 41.2% | 30.8% | 54.6% |  | 51.2 µM |  |
| Clc1cccc(C2=Nn3c(nnc3-c3ccncc3)SC2)c1 | 56.4% | 57.4% | 48% | 63.8% | 53.3% | 50.3% |  | 41.8% | 31.7% | 60.8% | 34.6% | 67.4% |  | 38.3% | 46.2% |  | 22.7 µM | 39.4 µM |
| Oc1ccccc1OCc1nn2c(-c3ccncc3)nnc2s1 | 53.8% | 31.8% | 46% | 37.3% | 49.9% | 46.3% |  | 37.2% | 27.8% | 35.9% | 31.2% | 41.8% |  | 34.6% | 43.8% |  | 54 µM | 18 µM |
